Assay results taken from ChEMBL document CHEMBL5705905, “Pharmacological targeting of kinases MST1 and MST2 augments tissue repair and regeneration” (Sci Transl Med, 2016).
The source made the active and inactive calls. The rule behind the calls is not given here.

What was measured:
[1] = biological target: Cytoplasmic tyrosine-protein kinase BMX (Homo sapiens) (UniProt P51813); experiment: Inhibition of BMX (unknown origin) assessed as remaining activity at 1 uM by Kinome scan method relative to control
Procedure, shortened: (§1)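 Active-site-dependent competition-binding (KINOMEscan) panel of 468 kinases, test compound at 1 μM (from a 10 mM DMSO stock). Read-out is ctrl% = (test signal − positive control signal)/(negative control signal − positive control signal) × 100. DMSO is the negative control (100%) and a control compound is the positive control (0%). Lower ctrl% means tighter binding.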

[2] = biological target: Calcium/calmodulin-dependent protein kinase type 1B (Homo sapiens) (UniProt Q6P2M8); experiment: Inhibition of CAMK1B (unknown origin) assessed as remaining activity at 1 uM by Kinome scan method relative to control; procedure, shortened: as §1
[3] = biological target: Cyclin-dependent kinase 11B (Homo sapiens) (UniProt P21127); experiment: Inhibition of CDC2L1 (unknown origin) assessed as remaining activity at 1 uM by Kinome scan method relative to control
Procedure, shortened: (§2)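 Active-site-dependent competition-binding profiling (KINOMEscan) at 1 μM against a 468-kinase panel; compound supplied from a 10 mM DMSO stock. Read-out is ctrl% = (test signal − positive control signal)/(negative control signal − positive control signal) × 100. DMSO is the negative control (100%) and a control compound the positive control (0%). Lower ctrl% means tighter binding.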

[4] = biological target: Cyclin-dependent kinase 3 (Homo sapiens) (UniProt Q00526); experiment: Inhibition of CDK3 (unknown origin) assessed as remaining activity at 1 uM by Kinome scan method relative to control; procedure, shortened: as §2
[5] = biological target: Dual specificity protein kinase CLK1 (Homo sapiens) (UniProt P49759); experiment: Inhibition of CLK1 (unknown origin) assessed as remaining activity at 1 uM by Kinome scan method relative to control; procedure, shortened: as §2
[6] = biological target: Serine/threonine-protein kinase 17B (Homo sapiens) (UniProt O94768); experiment: Inhibition of DRAK2 (unknown origin) assessed as remaining activity at 1 uM by Kinome scan method relative to control
[7] = biological target: Ephrin type-A receptor 3 (Homo sapiens) (UniProt P29320); experiment: Inhibition of EPHA3 (unknown origin) assessed as remaining activity at 1 uM by Kinome scan method relative to control
[8] = biological target: Tyrosine-protein kinase Fes/Fps (Homo sapiens) (UniProt P07332); experiment: Inhibition of FES (unknown origin) assessed as remaining activity at 1 uM by Kinome scan method relative to control
[9] = biological target: Homeodomain-interacting protein kinase 4 (Homo sapiens) (UniProt Q8NE63); experiment: Inhibition of HIPK4 (unknown origin) assessed as remaining activity at 1 uM by Kinome scan method relative to control
[10] = biological target: Hormonally up-regulated neu tumor-associated kinase (Homo sapiens) (UniProt P57058); experiment: Inhibition of HUNK (unknown origin) assessed as remaining activity at 1 uM by Kinome scan method relative to control
[11] = biological target: Serine/threonine-protein kinase ICK (Homo sapiens) (UniProt Q9UPZ9); experiment: Inhibition of ICK (unknown origin) assessed as remaining activity at 1 uM by Kinome scan method relative to control
[12] = biological target: Tyrosine-protein kinase Lyn (Homo sapiens) (UniProt P07948); experiment: Inhibition of LYN (unknown origin) assessed as remaining activity at 1 uM by Kinome scan method relative to control
[13] = biological target: Hepatocyte growth factor receptor (Homo sapiens) (UniProt P08581); experiment: Inhibition of MET (unknown origin) assessed as remaining activity at 1 uM by Kinome scan method relative to control
[14] = biological target: Calcium-dependent protein kinase 1 (Plasmodium falciparum) (UniProt P62344); experiment: Inhibition of Plasmodium falciparum CDPK1 assessed as remaining activity at 1 uM by Kinome scan method relative to control
[15] = system: Phosphatidylinositol 4,5-bisphosphate 3-kinase catalytic subunit alpha isoform (Homo sapiens), P42336 [E545A]; experiment: Inhibition of PIK3CA E545A mutant (unknown origin) assessed as remaining activity at 1 uM by Kinome scan method relative to control
[16] = biological target: Serine/threonine-protein kinase PLK1 (Homo sapiens) (UniProt P53350); experiment: Inhibition of PLK1 (unknown origin) assessed as remaining activity at 1 uM by Kinome scan method relative to control
[17] = biological target: Serine/threonine-protein kinase D2 (Homo sapiens) (UniProt Q9BZL6); experiment: Inhibition of PRKD2 (unknown origin) assessed as remaining activity at 1 uM by Kinome scan method relative to control
[18] = biological target: Proto-oncogene tyrosine-protein kinase receptor Ret (Homo sapiens) (UniProt P07949); experiment: Inhibition of RET (unknown origin) assessed as remaining activity at 1 uM by Kinome scan method relative to control
[19] = biological target: Uncharacterized serine/threonine-protein kinase SBK3 (Homo sapiens) (UniProt P0C264); experiment: Inhibition of SgK110 (unknown origin) assessed as remaining activity at 1 uM by Kinome scan method relative to control
[20] = biological target: SRSF protein kinase 1 (Homo sapiens) (UniProt Q96SB4); experiment: Inhibition of SRPK1 (unknown origin) assessed as remaining activity at 1 uM by Kinome scan method relative to control
[21] = biological target: Serine/threonine-protein kinase ULK2 (Homo sapiens) (UniProt Q8IYT8); experiment: Inhibition of ULK2 (unknown origin) assessed as remaining activity at 1 uM by Kinome scan method relative to control
[22] = biological target: Phosphatidylinositol 3-kinase catalytic subunit type 3 (Homo sapiens) (UniProt Q8NEB9); experiment: Inhibition of VPS34 (unknown origin) assessed as remaining activity at 1 uM by Kinome scan method relative to control
[23] = biological target: Wee1-like protein kinase (Homo sapiens) (UniProt P30291); experiment: Inhibition of WEE1 (unknown origin) assessed as remaining activity at 1 uM by Kinome scan method relative to control
HepG2 = experiment: Induction of apoptosis in human HepG2 cells assessed as late apoptosis cells at 3 uM by annexinV staining (Rvb =0.84 %); type: functional
[24] = AUC (0 to t) in male Sprague-Dawley rat at 10 mg/kg, po measured for 24 hrs by LC-MS/MS analysis; type: ADME, organism-based; settings: in vivo
Procedure, shortened: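 Sprague-Dawley rats, single intravenous or oral dose. Parameters (half-life, AUC, bioavailability) reported in a supplementary table.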

Mus musculus [25] = experiment: In vivo inhibition of MST1/2 in wild-type Mst1fl/fl Mst2fl/fl mouse assessed as high in CTGF mRNA level at 1 mg/kg, ip administrated daily for 7 days by RT-PCR analysis; type: functional, organism-based; settings: Liver, time 7.0 day
Mus musculus [26] = experiment: Protection against APAP induced liver injury in mouse assessed as increase in survival rate at 1 mg/kg, ip administered at 2.5 hrs […]; type: functional
Procedure, shortened: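 Wild-type mice given oral APAP 400 mg/kg, then i.p. vehicle, NAC 250 mg/kg, 1 mg/kg test agent, or NAC plus test agent at 1.5 or 2.5 h. Mortality was tracked with n = 10–11 per group, Mantel-Cox test. Separately, TUNEL was done on liver after 200 mg/kg APAP with treatment at 2.5 h.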

Phosphatidylinositol 3-kinase catalytic subunit type 3 (Homo sapiens), sequence (Q8NEB9 whole entry): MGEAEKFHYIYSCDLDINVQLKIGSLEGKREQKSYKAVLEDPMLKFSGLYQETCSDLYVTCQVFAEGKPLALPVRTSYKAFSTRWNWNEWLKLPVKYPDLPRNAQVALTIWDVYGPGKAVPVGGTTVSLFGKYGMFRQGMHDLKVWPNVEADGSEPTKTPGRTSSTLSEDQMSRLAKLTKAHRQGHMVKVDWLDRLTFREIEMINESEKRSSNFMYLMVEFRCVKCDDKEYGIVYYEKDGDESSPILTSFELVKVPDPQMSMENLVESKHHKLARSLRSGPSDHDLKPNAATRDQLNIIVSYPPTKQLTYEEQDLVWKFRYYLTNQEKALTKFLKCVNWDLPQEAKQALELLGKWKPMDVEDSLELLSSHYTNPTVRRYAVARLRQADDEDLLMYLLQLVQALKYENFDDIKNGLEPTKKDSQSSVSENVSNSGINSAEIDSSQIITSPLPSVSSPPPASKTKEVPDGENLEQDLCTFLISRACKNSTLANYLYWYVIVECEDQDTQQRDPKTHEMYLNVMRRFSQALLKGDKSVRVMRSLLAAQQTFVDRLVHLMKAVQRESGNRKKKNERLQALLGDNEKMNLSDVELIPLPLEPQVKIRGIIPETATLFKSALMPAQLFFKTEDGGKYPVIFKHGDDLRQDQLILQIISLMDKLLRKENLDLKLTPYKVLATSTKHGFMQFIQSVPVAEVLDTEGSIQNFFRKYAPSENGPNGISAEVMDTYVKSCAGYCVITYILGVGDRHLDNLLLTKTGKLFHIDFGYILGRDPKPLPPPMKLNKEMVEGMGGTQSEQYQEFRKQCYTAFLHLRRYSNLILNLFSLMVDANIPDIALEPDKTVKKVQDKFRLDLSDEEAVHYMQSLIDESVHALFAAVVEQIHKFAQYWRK
Wee1-like protein kinase (Homo sapiens), sequence (P30291 whole entry, looked up): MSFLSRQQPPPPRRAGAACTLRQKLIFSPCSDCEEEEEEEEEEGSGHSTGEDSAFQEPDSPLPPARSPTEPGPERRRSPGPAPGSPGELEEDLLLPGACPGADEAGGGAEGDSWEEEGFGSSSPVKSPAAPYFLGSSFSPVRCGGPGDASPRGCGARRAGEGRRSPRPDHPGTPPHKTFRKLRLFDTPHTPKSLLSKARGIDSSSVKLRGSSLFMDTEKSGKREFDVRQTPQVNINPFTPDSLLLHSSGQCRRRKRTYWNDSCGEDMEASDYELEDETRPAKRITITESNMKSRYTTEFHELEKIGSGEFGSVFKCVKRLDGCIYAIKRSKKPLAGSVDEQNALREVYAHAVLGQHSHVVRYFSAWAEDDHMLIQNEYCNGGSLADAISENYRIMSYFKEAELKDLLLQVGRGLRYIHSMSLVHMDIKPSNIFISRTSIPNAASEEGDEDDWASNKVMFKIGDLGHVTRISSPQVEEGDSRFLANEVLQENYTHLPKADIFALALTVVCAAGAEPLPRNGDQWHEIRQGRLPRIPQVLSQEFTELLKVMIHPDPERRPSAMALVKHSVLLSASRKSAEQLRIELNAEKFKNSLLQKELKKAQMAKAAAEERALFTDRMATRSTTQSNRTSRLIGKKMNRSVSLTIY
Hepatocyte growth factor receptor (Homo sapiens), sequence (P08581 whole entry): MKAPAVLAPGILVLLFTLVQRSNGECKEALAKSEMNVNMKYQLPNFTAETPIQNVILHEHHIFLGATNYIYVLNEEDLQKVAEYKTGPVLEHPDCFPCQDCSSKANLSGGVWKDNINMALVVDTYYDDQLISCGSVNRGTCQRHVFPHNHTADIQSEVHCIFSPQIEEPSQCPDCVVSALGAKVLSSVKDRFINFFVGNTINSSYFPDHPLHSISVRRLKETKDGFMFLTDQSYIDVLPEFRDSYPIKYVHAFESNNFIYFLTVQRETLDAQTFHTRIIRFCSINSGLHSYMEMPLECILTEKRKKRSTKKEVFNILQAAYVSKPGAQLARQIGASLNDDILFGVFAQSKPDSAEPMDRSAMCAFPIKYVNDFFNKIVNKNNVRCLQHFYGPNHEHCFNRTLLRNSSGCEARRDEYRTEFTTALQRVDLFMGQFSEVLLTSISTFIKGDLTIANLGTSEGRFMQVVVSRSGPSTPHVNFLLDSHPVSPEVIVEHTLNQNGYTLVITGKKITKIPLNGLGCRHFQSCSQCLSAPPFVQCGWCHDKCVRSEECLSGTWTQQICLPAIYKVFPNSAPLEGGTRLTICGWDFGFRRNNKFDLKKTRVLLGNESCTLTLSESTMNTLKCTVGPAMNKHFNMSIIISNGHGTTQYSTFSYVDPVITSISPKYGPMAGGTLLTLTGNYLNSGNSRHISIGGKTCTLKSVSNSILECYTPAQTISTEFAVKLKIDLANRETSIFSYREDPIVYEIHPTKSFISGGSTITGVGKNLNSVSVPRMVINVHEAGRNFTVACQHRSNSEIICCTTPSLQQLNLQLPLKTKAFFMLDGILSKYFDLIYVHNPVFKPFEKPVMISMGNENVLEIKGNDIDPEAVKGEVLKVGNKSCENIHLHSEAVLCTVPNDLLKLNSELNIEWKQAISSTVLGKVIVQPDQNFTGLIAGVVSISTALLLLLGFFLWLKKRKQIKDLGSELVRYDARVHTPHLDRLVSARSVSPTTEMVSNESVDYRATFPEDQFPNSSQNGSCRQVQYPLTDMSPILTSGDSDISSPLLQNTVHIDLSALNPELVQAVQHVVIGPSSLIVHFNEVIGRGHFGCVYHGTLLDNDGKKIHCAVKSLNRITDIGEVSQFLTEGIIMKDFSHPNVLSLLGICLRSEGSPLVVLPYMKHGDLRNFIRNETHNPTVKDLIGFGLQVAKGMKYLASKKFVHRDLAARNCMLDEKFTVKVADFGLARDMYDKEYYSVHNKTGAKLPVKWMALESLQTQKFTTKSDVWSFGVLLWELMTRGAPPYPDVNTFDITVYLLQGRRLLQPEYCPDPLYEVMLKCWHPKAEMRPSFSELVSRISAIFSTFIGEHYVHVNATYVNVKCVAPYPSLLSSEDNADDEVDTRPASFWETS
Phosphatidylinositol 4,5-bisphosphate 3-kinase catalytic subunit alpha isoform (Homo sapiens), P42336 [E545A], sequence (P42336 whole entry E545A, canonical isoform): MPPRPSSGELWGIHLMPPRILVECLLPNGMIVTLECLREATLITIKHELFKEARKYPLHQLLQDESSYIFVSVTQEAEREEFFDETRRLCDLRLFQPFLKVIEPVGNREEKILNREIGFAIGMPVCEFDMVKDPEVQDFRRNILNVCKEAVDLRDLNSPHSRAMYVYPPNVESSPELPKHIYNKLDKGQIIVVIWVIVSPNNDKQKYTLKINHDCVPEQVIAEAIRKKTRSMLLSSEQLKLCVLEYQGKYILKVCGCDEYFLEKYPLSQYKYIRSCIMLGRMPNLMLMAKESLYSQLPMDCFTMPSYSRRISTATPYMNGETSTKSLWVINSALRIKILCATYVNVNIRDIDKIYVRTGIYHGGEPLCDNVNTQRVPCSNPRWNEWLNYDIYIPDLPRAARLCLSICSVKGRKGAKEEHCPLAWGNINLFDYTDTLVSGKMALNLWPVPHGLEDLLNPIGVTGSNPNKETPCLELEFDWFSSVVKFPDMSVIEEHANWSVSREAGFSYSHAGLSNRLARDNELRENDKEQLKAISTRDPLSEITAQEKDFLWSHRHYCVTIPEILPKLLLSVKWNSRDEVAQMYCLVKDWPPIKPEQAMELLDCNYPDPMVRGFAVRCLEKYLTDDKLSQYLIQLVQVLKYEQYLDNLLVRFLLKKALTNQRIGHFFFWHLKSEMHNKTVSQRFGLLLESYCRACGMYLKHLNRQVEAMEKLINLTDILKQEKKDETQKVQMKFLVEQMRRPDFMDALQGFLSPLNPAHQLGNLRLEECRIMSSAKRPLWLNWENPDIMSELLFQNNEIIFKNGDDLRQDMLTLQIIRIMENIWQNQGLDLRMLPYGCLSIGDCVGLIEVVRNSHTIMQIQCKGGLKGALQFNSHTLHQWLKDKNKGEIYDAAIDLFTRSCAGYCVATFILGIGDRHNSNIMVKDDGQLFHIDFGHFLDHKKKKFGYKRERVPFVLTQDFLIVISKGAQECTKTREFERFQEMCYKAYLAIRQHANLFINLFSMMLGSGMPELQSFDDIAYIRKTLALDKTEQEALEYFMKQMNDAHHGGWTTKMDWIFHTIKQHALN
Calcium-dependent protein kinase 1 (Plasmodium falciparum), sequence (P62344 2-524 limits assumed): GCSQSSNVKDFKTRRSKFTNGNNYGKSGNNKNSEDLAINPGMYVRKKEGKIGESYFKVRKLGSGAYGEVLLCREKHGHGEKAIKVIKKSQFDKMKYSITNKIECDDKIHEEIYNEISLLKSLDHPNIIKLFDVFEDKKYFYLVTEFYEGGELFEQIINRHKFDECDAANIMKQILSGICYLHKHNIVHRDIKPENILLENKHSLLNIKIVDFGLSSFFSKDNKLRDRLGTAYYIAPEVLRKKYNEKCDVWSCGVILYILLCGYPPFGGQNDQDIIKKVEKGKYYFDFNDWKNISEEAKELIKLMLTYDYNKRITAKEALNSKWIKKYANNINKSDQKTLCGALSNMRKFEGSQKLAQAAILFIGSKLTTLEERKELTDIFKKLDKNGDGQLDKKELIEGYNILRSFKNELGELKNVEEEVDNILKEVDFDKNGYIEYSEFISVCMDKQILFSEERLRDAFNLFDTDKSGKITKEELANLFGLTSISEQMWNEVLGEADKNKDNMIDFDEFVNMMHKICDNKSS
Cyclin-dependent kinase 3 (Homo sapiens), sequence (Q00526 whole entry, looked up): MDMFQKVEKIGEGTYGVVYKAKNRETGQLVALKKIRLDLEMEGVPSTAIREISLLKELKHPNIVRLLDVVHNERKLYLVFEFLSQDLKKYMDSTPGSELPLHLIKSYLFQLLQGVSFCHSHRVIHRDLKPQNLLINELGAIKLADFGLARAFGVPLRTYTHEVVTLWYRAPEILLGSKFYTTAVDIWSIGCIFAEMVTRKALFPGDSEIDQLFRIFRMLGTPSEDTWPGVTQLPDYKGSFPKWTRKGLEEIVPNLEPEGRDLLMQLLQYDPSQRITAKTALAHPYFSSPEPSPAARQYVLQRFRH

Q: Which results are given for `CN1C(=O)c2sccc2N(C)c2nc(Nc3ccc(S(N)(=O)=O)cc3)ncc21`?
A: Activity [1]: 90%; Activity [2]: 84%; Activity [3]: 85%; Activity [4]: 100%; Activity [5]: 72%; Activity [6]: 90%; Activity [7]: 91%; Activity [8]: 39%; Activity [9]: 94%; Activity [10]: 84%; Activity [11]: 62%; Activity [12]: 100%; Activity [13]: 100%; Activity [14]: 100%; Activity [15]: 81%; Activity [16]: 70%; Activity [17]: 87%; Activity [18]: 100%; Activity [19]: 100%; Activity [20]: 65%; Activity [21]: 4.8%; Activity [22]: 79%; Activity [23]: 100%; Activity (HepG2): 0.96%; AUC(0-t) at 24 h [24]: 993 ng·h/mL; inhibition (Mus musculus [25]): Active; Activity (Mus musculus [26]): ~40%
